Compound activity: PubChem, several laboratories
Only some compounds are listed: those with a hit (about 2.3% of all), similar ones and a draw of the others.
PAFAH1B2 inh – PAFAH1B2 (human) inhibition | inhibition, % at 3.39 µM | recombinant PAFAH1B2, FP-rhodamine activity probe, fluorescence polarization | 1.2% of 340,000 active;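 active means inhibition above the mean of all tested compounds plus 3 SD, cut at about 24% in these data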
Target sequence (P68402 whole entry, looked up): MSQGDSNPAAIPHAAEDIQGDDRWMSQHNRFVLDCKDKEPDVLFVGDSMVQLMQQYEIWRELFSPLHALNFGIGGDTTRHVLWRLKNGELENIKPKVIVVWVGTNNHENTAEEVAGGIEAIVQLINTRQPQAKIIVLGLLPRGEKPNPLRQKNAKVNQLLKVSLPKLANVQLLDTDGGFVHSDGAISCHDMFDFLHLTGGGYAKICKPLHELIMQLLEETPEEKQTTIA
Apaf1 inhib – blocks human Apaf-1 apoptosome activity; 0.71% of 330,000 active; O14727; reconstituted apoptosome caspase-3 activity, DEVD-Rh110 fluorescence; inhibition, % at 20 µM; AID 489030; active means inhibition of at least 40% at 20 µM
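Material: cell-free apoptosome with Apaf-1, procaspase-3 and caspase-9; Buffer or medium: Hepes pH 7.5 with detergent and BSA; Reagent: cytochrome c trigger plus (Z-DEVD)2-Rh110 caspase-3 substrate; Times: compound with Apaf-1, dATP, procaspase-3 30 min, then 50 min reaction, room temperature; Technique: Rh110 fluorescence intensity.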
PAFAH1B3 FP inh – PAFAH1B3 (human) inhibition. recombinant PAFAH1B3, FP-rhodamine probe, fluorescence polarization. AID 492972. inhibition, % at 3.39 µM. 0.28% of 340,000 active. Q15102;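 active means inhibition above the screen-wide average of all tested compounds plus 3 SD, cut at about 25% in these data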
Target sequence (Q15102 whole entry, looked up): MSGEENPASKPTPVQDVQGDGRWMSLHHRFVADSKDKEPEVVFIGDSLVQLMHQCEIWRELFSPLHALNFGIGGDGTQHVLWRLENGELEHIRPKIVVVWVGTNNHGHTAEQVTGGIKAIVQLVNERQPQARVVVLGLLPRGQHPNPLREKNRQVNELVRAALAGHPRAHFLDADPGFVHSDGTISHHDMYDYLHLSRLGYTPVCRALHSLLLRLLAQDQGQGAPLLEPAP
TDP2 inh – blocks human TDP2 phosphodiesterase activity. recombinant TDP2, T5PNP hydrolysis, p-nitrophenol absorbance 415 nm. inhibition, % at 12.8 µM. 0.34% of 370,000 active. AID 720702;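 active means inhibition above the mean of all tested compounds plus 3 SD, set per campaign, cut at about 25% in these data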
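Material: recombinant human TDP2; quantity: TDP2 enzyme at 120 nM final; medium: Tris-HCl pH 7.5 with MgCl2; compound: single concentration, 12.8 µM nominal, with 1% DMSO; incubation: 2 h enzyme incubation at 37 °C; signal: epi absorbance; measure: percent inhibition; benchmarks: high control without enzyme, low control DMSO plus TDP2; repeats: singlicate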
PAFAH2 inh – inhibitors of human PAFAH2; recombinant PAFAH2, FP-rhodamine activity probe, fluorescence polarization; inhibition, % at 3.39 µM; 0.99% of 340,000 active; AID 492956; Q99487;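 active means inhibition above the mean over all tested compounds plus 3 SD, cut at about 30% in these data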;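 further: inhibitors block probe labeling of enzyme so polarization drops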
PAFAH2 confirm – confirmation of human PAFAH2 inhibitors; inhibition, % at 3.39 µM; shares compounds with PAFAH2 inh; AID 493030; 65% of 2,300 active; recombinant PAFAH2, FP-rhodamine activity probe, fluorescence polarization;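 active means mean inhibition over three repeats above a set limit taken from the earlier primary screen, cut at about 30% in these data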;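 further: inhibitor blocks binding of rhodamine activity probe so polarization falls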
A number is an active result; – = inactive; · = no result shown.

SMILES | PAFAH1B2 inh | Apaf1 inhib | PAFAH1B3 FP inh | TDP2 inh | PAFAH2 inh | PAFAH2 confirm
Cc1cccc(N2CCN(C(=O)Cc3c(C(=O)O)[nH]c4ccc(Cl)cc34)CC2)c1C | – | – | – | – | – | ·
O[C@H](COc1cccc(Cl)c1)CN1CCC(C(O)(c2ccccc2)c2ccccc2)CC1 | · | · | · | – | · | ·
CCCS(=O)(=O)c1c(S(=O)(=O)CCC)c2ccc(C(N)=O)cn2c1C(=O)c1ccccc1 | – | – | – | – | 34 | –
Cn1nnnc1SCC(=O)NCc1cc([N+](=O)[O-])ccc1O | – | – | – | – | – | ·
CCCCCCCCN1C(=O)[C@@H](CC(=O)NCCC(C)C)C[C@@]2(C(=O)OC)C1=C[C@H](COCc1ccccc1)O[C@@H]2C | · | · | · | – | · | ·
COc1ccc(-n2c(SCC(=O)Nc3ccccc3-c3ccccc3)nnc2-c2ccccn2)cc1 | · | · | · | – | · | ·
N#Cc1ccccc1NCc1ccccc1 | – | – | – | – | – | ·
CN(C)c1nc2c(c(N)nn2-c2ccc(Cl)cc2)c(=O)o1 | – | – | – | – | 47 | 41
Cc1nc(NC(=O)COC(=O)c2cccs2)c(Cl)cc1Cl | – | – | – | – | 43 | –
CCOC(=O)C1=CCN(S(=O)(=O)c2ccc(Br)cc2)C1c1cccc(Cl)c1 (stereo unspecified) | · | · | · | – | · | ·
O=C(NCCCc1ccccc1)[C@H](Cc1ccccc1)NC1(C(=O)NCCc2c[nH]c3ccccc23)CCOCC1 | · | · | · | – | · | ·
O=C(COC(=O)c1cnccn1)Nc1cc(S(=O)(=O)N2CCOCC2)ccc1Cl | – | – | – | – | – | ·
Cc1ccc(S(=O)(=O)N2CCOCC2)cc1NC(=O)COC(=O)C1=COCCO1 | – | – | – | – | – | ·
COc1cc(C(C)=O)ccc1COc1ccc(C(=O)OCC(=O)NC(C)(C)C)cc1OC | – | – | – | – | 74 | 79
CCN(CC)c1ccc(C(=O)OCC(=O)N(C)Cc2ccccc2)cc1 | – | – | – | – | 48.3 | 35.7
Cc1cc(NC(=O)COC(=O)c2n[nH]c3ccccc23)no1 | – | – | – | – | – | ·
C=CCn1c(SCC(=O)Nc2ccccc2-c2ccccc2)nnc1-c1ccccc1 | · | · | · | – | · | ·
CSc1ccc(Cl)c(C(=O)OCC(=O)NCC(C)C)c1 | – | – | – | – | 43.1 | 30.0
COC(=O)[C@]12C[C@H](CC(=O)NCc3cccs3)C(=O)N(Cc3ccco3)C1=C[C@H](COCc1ccccc1)O[C@@H]2C | · | · | · | – | · | ·
CCOc1ccc(C(=O)OCC(=O)NCc2ccccc2)cc1OCC | – | – | – | – | 72 | 66
COc1cc2nc(-c3ccc(Br)o3)oc(=O)c2cc1OC | – | – | – | – | 53 | 41
CCOc1ccc(C(=O)OCC(=O)Nc2cccnc2Cl)cc1OCC | – | – | – | – | 74 | 58
COC(=O)CSc1nnc(-c2ccc(NS(=O)(=O)c3c(C(C)C)cc(C(C)C)cc3C(C)C)cc2)o1 | · | · | · | – | · | ·
COc1ccccc1C(=O)NC1CCCCN(Cc2cccc(C(F)(F)F)c2)C1=O (stereo unspecified) | · | · | · | – | · | ·
O=C1CCC2(CCC(c3ccccc3)CC2)N1CCCO (stereo unspecified) | · | · | · | – | · | ·
SMILES | PAFAH1B2 inh | Apaf1 inhib | PAFAH1B3 FP inh | TDP2 inh | PAFAH2 inh | PAFAH2 confirm
O=S1(=O)CC2c3ccc(F)cc3CN2CN1Cc1ccccc1 (stereo unspecified) | · | · | · | – | · | ·
O=C(NCc1cc([N+](=O)[O-])ccc1O)c1cccnc1Sc1ccccc1Cl | – | – | – | – | 39 | 32
O=c1oc(-c2cccc(S(=O)(=O)N3CCOCC3)c2)nc2ccccc12 | – | – | – | – | 61 | 55
O=S(=O)(CC1NCc2ccccc21)NCc1ccc(F)cc1 (stereo unspecified) | · | · | · | – | · | ·
CC1=NN(c2cccc(F)c2)C(=O)/C1=C/c1ccc(N(C)C)cc1 | – | – | – | – | – | ·
COc1cccc(NC(=O)COC(=O)C2CC3CCCC(C2)C3=O)c1 (stereo unspecified) | – | – | – | – | 58 | 54
CC1CCCCN1C(=O)/C(=C\c1ccccc1)c1ccccc1 (stereo unspecified) | – | – | – | – | 38 | –
Cc1ccc(S(=O)(=O)N2CCOCC2)cc1NC(=O)COC(=O)c1cncc(Br)c1 | – | – | – | – | – | ·
O=C(COC(=O)c1c[nH]c(=O)[nH]c1=O)Nc1cccc([N+](=O)[O-])c1 | – | – | – | – | 31 | –
O=C(O)c1ccc(C=Nn2c(-c3ccc(F)cc3)n[nH]c2=S)cc1 | · | · | · | – | · | ·
Cc1c(NS(=O)(=O)c2cccc(C(=O)OCC(=O)c3ccc(Cl)cc3)c2)c(=O)n(-c2ccccc2)n1C | – | · | – | – | 30 | –
CC1CCC2(CC1)CCN(CCCOC(=O)Nc1cccc(C(F)(F)F)c1)C2=O (stereo unspecified) | · | · | · | – | · | ·
N=C1C(c2nc3ccccc3s2)=C(O)CN1CCCO | – | – | – | – | 41 | –
c1ccc(CNC2CCC23CCC(c2ccccc2)CC3)cc1 (stereo unspecified) | · | · | · | – | · | ·
COc1ccc(OCC(=O)OCC(=O)NC2CCCCC2C)cc1 (stereo unspecified) | – | – | – | – | – | ·
Cc1ccc(S(=O)(=O)N2CCOCC2)cc1NC(=O)COC(=O)c1ccc(OCc2c(C)noc2C)cc1 | – | – | – | – | 44 | 51
O=c1cc(-c2ccc(O)cc2)oc2c1ccc1ccccc12 | – | – | – | – | – | ·
CN1[C@@H](Cc2ccccc2)COc2cc(N3CCCC3)ccc2S1(=O)=O | · | · | · | – | · | ·
O=C(NNS(=O)(=O)c1ccc(Cl)cc1)c1cc(-c2ccccc2)n[nH]1 | – | – | – | – | – | ·
COc1cc(/C=N/NC(=O)Cc2ccccc2)cc([N+](=O)[O-])c1O | – | – | – | – | – | ·
Cc1ccccc1CS(=O)(=O)Cc1ccc(C(=O)Nc2ccc(F)cc2)o1 | · | · | · | – | · | ·
CCOc1cc(/C=N/Nc2ccc(S(=O)(=O)Nc3ccccc3C(=O)O)cc2[N+](=O)[O-])cc(Cl)c1O | · | · | · | – | · | ·
C#CCOCCOCCOCCNc1nc(N2CCN(C(=O)[C@H]([C@@H](C)CC)n3cc([C@@H](N)CO)nn3)CC2)nc(N2CCN(C(=O)[C@H](Cc3ccc(O)cc3)n3cc([C@@H](N)C(C)CC)nn3)CC2)n1 (stereo partly specified) | – | – | – | · | – | ·
Cc1cc2c(cc(C(=O)N3CCC(C(=O)NC4CCCC4)CC3)n2Cc2c(F)cccc2Cl)o1 | – | – | – | – | 64 | 49
O=C(COC(=O)c1ccc(Cl)nc1)Nc1ccc(S(=O)(=O)N2CCCC2)cc1 | – | – | – | – | – | ·
SMILES | PAFAH1B2 inh | Apaf1 inhib | PAFAH1B3 FP inh | TDP2 inh | PAFAH2 inh | PAFAH2 confirm
Brc1ccccc1C1Cc2nnccc2CN1 (stereo unspecified) | · | · | · | – | · | ·
CCCCC1=NN2C(=N)CC(=O)N=C2S1 | – | – | – | – | 33 | –
S=C(Nc1ccc(Cl)c(Cl)c1)Nc1nnc(-c2ccncc2)s1 | · | · | · | – | · | ·
O=C(COC(=O)c1ccc(F)cc1F)Nc1ccc(Cl)cn1 | – | – | – | – | 39 | 31
O=C(COC(=O)c1n[nH]c2ccccc12)Nc1ccccc1F | – | – | – | – | 43.7 | 43.0
Cc1ccccc1NC(=S)N/N=C/c1ccc(O)cc1O | – | – | – | – | 33 | –
OC(c1cc(C(F)(F)F)nc2c(Cl)cc(Cl)cc12)C1CCCCN1 (stereo unspecified) | – | – | – | – | – | ·
